Assay results taken from ChEMBL document CHEMBL4007456, “Heterocyclyl Tetracyclines. 1. 7-Trifluoromethyl-8-Pyrrolidinyltetracyclines: Potent, Broad Spectrum Antibacterial Agents with Enhanced Activity against Pseudomonas aeruginosa” (2017).
Converted amounts (≈) assume the structure as drawn.

Columns and labels:
Assay type in all cases: functional
Klebsiella pneumoniae = assay: Antibacterial activity against gram-negative Klebsiella pneumoniae KP457 harboring blacTX-M-15 extended spectrum beta-lactamase gene by CLSI method
How it was run: (§1)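 CLSI broth microdilution MIC in fresh cation-adjusted Mueller Hinton broth, supplemented with defibrinated horse blood where appropriate. Compounds serially diluted in sterile deionized water. Runs accepted when comparator antibiotics against ATCC quality-control strains fell within recommended ranges.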

Pseudomonas aeruginosa [1] = assay: Antibacterial activity against Pseudomonas aeruginosa PA694 in CD-1 mouse model of thigh infection administered as iv bid for 2 to 12 hrs of post-infection measured after 24 hrs
How it was run: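 Female specific-pathogen-free CD-1 mice (22 ± 2 g), groups of 5, inoculated intramuscularly into right thigh with 3-5 x 10^6 CFU/mouse P. aeruginosa PA694 (UTI isolate). IV dosing at 5, 15 and 40 mg/kg at 2 and 12 h post-infection. Thigh muscle harvested at 24 h, homogenized in PBS pH 7.4, plated on Brain Heart Infusion agar + 0.5% charcoal; CFU/g thigh vs untreated controls; Mann-Whitney.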

Escherichia coli [2] = assay: Antibacterial activity against gram-negative Escherichia coli EC155 harboring tet(A) by CLSI method; how it was run: as §1
Pseudomonas aeruginosa [3] = assay: Antibacterial activity against Pseudomonas aeruginosa PA1145 in BALB/c mouse model of lung infection administered as iv bid for 2 to 12 hrs of post-infection measured after 24 hrs
How it was run: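 Female BALB/c mice (18–20 g) infected intranasally with ~2 x 10^7 CFU/mouse P. aeruginosa PA1145 (cystic fibrosis isolate) under light anesthesia. Dosing at 2 and 12 h post-infection, IV (compound, tigecycline, amikacin) or intranasal (tobramycin); n = 6 per group. Lungs harvested 24 h after treatment start, homogenized, plated on MacConkey agar, 37 °C overnight; CFU/g lung; Mann-Whitney vs T = 0 h or 24 h controls.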

Staphylococcus aureus [4] = assay: Antibacterial activity against gram-positive Staphylococcus aureus SA161 harboring tet(M) by CLSI method; how it was run: as §1
Pseudomonas aeruginosa [5] = assay: Antibacterial activity against Pseudomonas aeruginosa PA694 in CD-1 mouse model of thigh infection assessed as reduction in log10CFU per gram of thigh administered intranasally as bid for 2 to 12 hrs of post-infection measured after 24 hrs
Pseudomonas aeruginosa [6] = assay: Antibacterial activity against gram-negative Pseudomonas aeruginosa PA555 by CLSI method
How it was run: (§2)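 Broth microdilution MIC per CLSI in cation-adjusted Mueller Hinton broth, prepared fresh and held at 4 °C. Defibrinated horse blood added where appropriate. Compounds serially diluted in sterile deionized water. Strains from ATCC unless otherwise noted. Runs accepted when comparator antibiotics fell within QC ranges for ATCC quality control strains.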

Enterococcus faecium = assay: Antibacterial activity against gram-positive Enterococcus faecium EFm404 harboring tet(M) by CLSI method; how it was run: as §1
Pseudomonas aeruginosa [7] = assay: Antibacterial activity against Pseudomonas aeruginosa PA1145 in BALB/c mouse model of lung infection assessed as reduction in log10CFU per gram of lung at 5 mg/kg, iv bid administered 2 to 12 hrs of post-infection measured after 24 hrs relative to untreated control
How it was run: (§3)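 Female BALB/c mice, 18 to 20 g, infected intranasally under light anesthesia with ~ 2 x 10^7 CFU/mouse of P. aeruginosa PA1145 (cystic fibrosis isolate) in 0.05 mL. Treatment at 2 and 12 h post-infection, IV, or intranasally for tobramycin; n = 6 per group. Lungs harvested 24 h after treatment began, homogenized, plated on MacConkey medium, incubated overnight at 37 °C in 5% CO2. CFU per gram lung compared with T = 24 h untreated control.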

Enterobacter cloacae = assay: Antibacterial activity against gram-negative Enterobacter cloacae EC1603 harboring tet(A) by CLSI method; how it was run: as §1
Acinetobacter baumannii = assay: Antibacterial activity against gram-negative Acinetobacter baumannii AB250 by CLSI method; how it was run: as §2
Staphylococcus aureus [8] = assay: Antibacterial activity against gram-positive Staphylococcus aureus SA158 harboring tet(K) by CLSI method; how it was run: as §1
Pseudomonas aeruginosa [9] = assay: Antibacterial activity against Pseudomonas aeruginosa PA694 in CD-1 mouse model of thigh infection assessed as reduction in log10CFU per gram of thigh at 40 mg/kg, iv bid administered 2 to 12 hrs of post-infection measured after 24 hrs relative to untreated control
How it was run: (§4)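 Groups of 5 female specific-pathogen-free CD-1 mice, 22 ± 2 g. Right thigh inoculated intramuscularly with 3-5 x 10^6 CFU/mouse of P. aeruginosa PA694 (UTI isolate). Dosed IV at 5, 15 or 40 mg/kg at 2 and 12 h post-infection. Thigh muscle harvested at 24 h post-infection, homogenized in PBS (pH 7.4), plated on Brain Heart Infusion agar + 0.5% charcoal. Log10 CFU per gram thigh compared with 24 h untreated control.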

Pseudomonas aeruginosa [10] = assay: Antibacterial activity against Pseudomonas aeruginosa PA694 in CD-1 mouse model of thigh infection assessed as reduction in log10CFU per gram of thigh at 5 mg/kg, iv bid administered 2 to 12 hrs of post-infection measured after 24 hrs relative to untreated control; how it was run: as §4
Proteus mirabilis = assay: Antibacterial activity against gram-negative Proteus mirabilis PM385 by CLSI method; how it was run: as §2
Burkholderia cenocepacia = assay: Antibacterial activity against gram-negative Burkholderia cenocepacia BC240 by CLSI method
How it was run: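 Defibrinated horse blood added where appropriate. Compounds serially diluted in sterile deionized water. Strains from ATCC unless otherwise noted. Runs accepted when comparator antibiotics fell within QC ranges for ATCC quality control strains.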

Escherichia coli [11] = assay: Antibacterial activity against gram-negative Escherichia coli EC107 by CLSI method; how it was run: as §2
Pseudomonas aeruginosa [12] = assay: Antibacterial activity against Pseudomonas aeruginosa PA1145 in BALB/c mouse model of lung infection assessed as reduction in log10CFU per gram of lung at 40 mg/kg, iv bid administered 2 to 12 hrs of post-infection measured after 24 hrs relative to untreated control; how it was run: as §3
[13] = system: Stenotrophomonas maltophilia; assay: Antibacterial activity against gram-negative Stenotrophomonas maltophilia SM256 by CLSI method; how it was run: as §2
Pseudomonas aeruginosa [14] = assay: Antibacterial activity against Pseudomonas aeruginosa PA1145 in BALB/c mouse model of lung infection assessed as reduction in log10CFU per gram of lung at 15 mg/kg, iv bid administered 2 to 12 hrs of post-infection measured after 24 hrs relative to untreated control; how it was run: as §3
Pseudomonas aeruginosa [15] = assay: Antibacterial activity against Pseudomonas aeruginosa PA694 in CD-1 mouse model of thigh infection assessed as reduction in log10CFU per gram of thigh at 15 mg/kg, iv bid administered 2 to 12 hrs of post-infection measured after 24 hrs relative to untreated control; how it was run: as §4
Enterococcus faecalis = assay: Antibacterial activity against gram-positive Enterococcus faecalis EFs327 harboring tet(M) by CLSI method; how it was run: as §1
Streptococcus pneumoniae = assay: Antibacterial activity against gram-positive Streptococcus pneumoniae SP160 harboring tet(M) by CLSI method; how it was run: as §1
Pseudomonas aeruginosa [16] = assay: Antibacterial activity against Pseudomonas aeruginosa PA1145 in BALB/c mouse model of lung infection assessed as reduction in log10CFU per gram of lung compound administered intranasally as bid for 2 to 12 hrs of post-infection measured after 24 hrs; how it was run: as §3
Staphylococcus aureus [17] = assay: Antibacterial activity against gram-positive Staphylococcus aureus SA101 by CLSI method; how it was run: as §2

CN(C)[C@@H]1C(O)=C(C(N)=O)C(=O)[C@@]2(O)C(O)=C3C(=O)c4c(O)cc([C@@H]5CCCN5)c(C(F)(F)F)c4C[C@H]3C[C@@H]12
MIC (Klebsiella pneumoniae): 0.125 µg/mL (≈ 0.227 µM)
MIC (Pseudomonas aeruginosa [1]): 4 µg/mL (≈ 7.25 µM)
MIC (Escherichia coli [2]): 2 µg/mL (≈ 3.63 µM)
MIC (Pseudomonas aeruginosa [3]): 2 µg/mL (≈ 3.63 µM)
MIC (Staphylococcus aureus [4]): 4 µg/mL (≈ 7.25 µM)
Activity (Pseudomonas aeruginosa [5]): Dose-dependent effect
MIC (Pseudomonas aeruginosa [6]): 4 µg/mL (≈ 7.25 µM)
MIC (Enterococcus faecium): 0.25 µg/mL (≈ 0.453 µM)
Activity (Pseudomonas aeruginosa [7]): 1.7 deltalog10CFU
MIC (Enterobacter cloacae): 8 µg/mL (≈ 14.5 µM)
MIC (Acinetobacter baumannii): 2 µg/mL (≈ 3.63 µM)
MIC (Staphylococcus aureus [8]): ≤ 0.0156 µg/mL
Activity (Pseudomonas aeruginosa [9]): 1.9 deltalog10CFU
Activity (Pseudomonas aeruginosa [10]): 0.4 deltalog10CFU
MIC (Proteus mirabilis): 0.5 µg/mL (≈ 0.907 µM)
MIC (Burkholderia cenocepacia): 8 µg/mL (≈ 14.5 µM)
MIC (Escherichia coli [11]): ≤ 0.0156 µg/mL
Activity (Pseudomonas aeruginosa [12]): 3.7 deltalog10CFU
MIC [13]: 1 µg/mL (≈ 1.81 µM)
Activity (Pseudomonas aeruginosa [14]): 2.3 deltalog10CFU
Activity (Pseudomonas aeruginosa [15]): 0.9 deltalog10CFU
MIC (Enterococcus faecalis): 1 µg/mL (≈ 1.81 µM)
MIC (Streptococcus pneumoniae): ≤ 0.0156 µg/mL
Activity (Pseudomonas aeruginosa [16]): Dose-dependent effect
MIC (Staphylococcus aureus [17]): 0.0625 µg/mL (≈ 0.113 µM)
